Data set [1] addresses Genome polyprotein (West Nile virus, UniProt P06935). The data set can be described thus: Inhibition of West Nile virus NS2B (49 to 96 residues)/NS3 (2 to 184 residues) protease expressed in Escherichia coli BL21 using Bz-Nle-Lys-Lys-Arg-AMC as substrate preincubated for 10 mins by fluorescence-based biochemical assay. The essentials: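 Recombinant WNV NS2B-NS3 protease, tested in the same way as the Zika protease assay. Compound was preincubated with enzyme for 10 min before Bz-Nle-Lys-Lys-Arg-AMC was added. Hydrolysis was followed as AMC fluorescence (Ex 360/Em 460 nm) read every 30 s. IC50 was derived by dose-response curve fitting.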

For another data set, the system named is U-87 MG. The data set can be described thus: Cytotoxicity against human U87 cells assessed as inhibition of growth by MTT assay. The data set is classed as cell-based. The note with it: u-87mg atcc.
The next data set has as its target Nonstructural protein 3 (Zika virus, UniProt A0A024AXB9). The data set can be described thus: Inhibition of Zika virus recombinant NS2B (47 to 95 residues)/NS3 (1 to 177 residues) protease expressed in Escherichia coli BL21 using Bz-Nle-Lys-Lys-Arg-AMC as substrate preincubated for 10 mins by fluorescence-based biochemical assay. The essentials:
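ZIKV NS2B-NS3 protease at 1 nM, with 10 µM Bz-Nle-Lys-Lys-Arg-AMC in 20 mM HEPES pH 7.3 containing 0.05% Triton X-100. Compound at increasing concentrations in triplicate, pre-incubated with enzyme 10 min before substrate. Fluorescence (Ex 360/Em 460 nm) read every 30 s. IC50 from dose-response curve fit, 3 independent experiments, standard deviation.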

For another data set, the system named is Zika virus. The data set can be described thus: Antiviral activity against Zika virus infected in human U87 cells assessed as reduction in infectious virus in supernatant by measuring infection of Vero cells incubated with supernatant of viral infected U87 cells and measured following infection of supernatants with Vero cells for 7 days by MTT assay. Format: functional. The note with it: U-87 MG, 168 h, time 7 day. The essentials:
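U87 cells (2×10^4/well) in DMEM with 2% FBS, infected with ZIKV FLR strain (passage-3 stock) at MOI 0.01 for 1 h, then PBS-washed. Compound added in triplicate, 2 days at 37 °C. Half-log dilutions of supernatant put on Vero monolayers in quadruplicate for 7 days. CPE by microscopy then MTT. TCID50 from highest dilution infecting 2/4 wells. At least 2 independent experiments.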

Data set [2] has as its target Genome polyprotein (dengue virus type 2, UniProt P29990). The data set can be described thus: Inhibition of Dengue virus 2 NS2B (50 to 95 residues)/NS3 (1 to 182 residues) protease expressed in Escherichia coli BL21 using Bz-Nle-Lys-Lys-Arg-AMC as substrate preincubated for 10 mins by fluorescence-based biochemical assay. The essentials:
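Recombinant DENV-2 NS2B-NS3 protease assayed like the ZIKV protease. Bz-Nle-Lys-Lys-Arg-AMC substrate, compound pre-incubated with enzyme 10 min, fluorescence monitored at Ex 360/Em 460 nm. IC50 from dose-response fit of triplicate samples at increasing concentrations.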

For data set [3], the target named is Genome polyprotein (dengue virus type 2) (UniProt P29990). The data set can be described thus: Competitive inhibition of Dengue virus 2 NS2B (50 to 95 residues)/NS3 (1 to 182 residues) protease expressed in Escherichia coli BL21 using increased concentration of Bz-Nle-Lys-Lys-Arg-AMC substrate. The essentials: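 Steady-state kinetics. Initial velocities were measured across a range of inhibitor concentrations and substrate levels. […] Fluorescence was read at Ex 360/Em 460 nm. An IC50 was fitted at each substrate level and plotted against substrate concentration to assign the mode of inhibition.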

Each structure is given as a SMILES string. Activity calls are given as the source filed them. No cut-off for these calls is given here.

Nonstructural protein 3, sequence (A0A024AXB9 whole entry, the tested form may be a part): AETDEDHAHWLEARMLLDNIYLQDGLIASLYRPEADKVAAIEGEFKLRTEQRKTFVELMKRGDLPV
Genome polyprotein (West Nile virus, UniProt P06935), sequence (P06935 1371-1501 limits assumed): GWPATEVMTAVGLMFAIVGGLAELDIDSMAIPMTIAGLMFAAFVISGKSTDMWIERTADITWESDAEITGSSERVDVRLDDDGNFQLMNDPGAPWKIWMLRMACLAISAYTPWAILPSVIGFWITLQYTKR
Genome polyprotein (West Nile virus, UniProt P06935), sequence (P06935 1502-2120 limits assumed): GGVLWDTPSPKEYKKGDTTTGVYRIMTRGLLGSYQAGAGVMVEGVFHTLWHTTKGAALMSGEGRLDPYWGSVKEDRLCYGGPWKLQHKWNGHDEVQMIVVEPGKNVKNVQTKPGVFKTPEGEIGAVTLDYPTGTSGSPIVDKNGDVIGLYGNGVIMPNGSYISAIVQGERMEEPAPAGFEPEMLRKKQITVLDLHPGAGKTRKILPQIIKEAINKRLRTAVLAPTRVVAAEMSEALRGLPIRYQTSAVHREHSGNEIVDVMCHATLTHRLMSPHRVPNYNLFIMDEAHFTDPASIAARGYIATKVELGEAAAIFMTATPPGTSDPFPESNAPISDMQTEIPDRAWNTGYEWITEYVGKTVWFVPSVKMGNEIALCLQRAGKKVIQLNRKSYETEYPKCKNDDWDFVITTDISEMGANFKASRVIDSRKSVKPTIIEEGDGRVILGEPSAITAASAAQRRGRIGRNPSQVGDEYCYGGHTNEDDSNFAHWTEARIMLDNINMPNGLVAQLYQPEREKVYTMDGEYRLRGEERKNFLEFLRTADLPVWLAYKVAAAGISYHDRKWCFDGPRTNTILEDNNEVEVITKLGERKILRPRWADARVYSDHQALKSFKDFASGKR

In the case of `O=C(NCC1CCNCC1)c1cc2ccc(-c3ccc(Oc4ccccc4)cc3)cc2[nH]1`, the IC50 against Genome polyprotein [1] turned out to be 6.6 µM; at Nonstructural protein 3, 1.6 µM; at Genome polyprotein [2], 6.5 µM. The 50% cytotoxic concentration (CC50) in the data set on U-87 MG was greater than 10 µM. Also, the EC68 in the data set with Zika virus was found to be 2.5 µM.

For `O=C(NCC1CCNCC1)c1c[nH]c2nc(-c3ccc(CN4CCCCC4)cc3)ccc12`, the IC50 against Genome polyprotein [1] was found to be 8.6 µM; on Nonstructural protein 3, 0.45 µM; against Genome polyprotein [2], 9.2 µM. Moreover, in the data set on U-87 MG, the half-maximal cytotoxic concentration (CC50) is greater than 10 µM. Also, the EC68 in the data set with Zika virus is 10 µM.

Turning to `O=C(NCC1CCNCC1)c1cc2ccc(-c3ccoc3)cc2[nH]1`, the outcome in data set [3] was inactive. In addition, the half-inhibitory concentration (IC50) at Genome polyprotein [1] was found to be 5.7 µM; on Nonstructural protein 3, 0.32 µM; at Genome polyprotein [2], 1.6 µM. Besides, the CC50 with U-87 MG was greater than 10 µM. Further, the EC68 with Zika virus was found to be 1 µM.

As to `O=C(NC1CCNCC1)c1c[nH]c2cc(-c3ccncc3)ccc12`, the figures for the IC50 against Genome polyprotein [1], at Nonstructural protein 3 and against Genome polyprotein [2] were 10.5 µM, 1 µM and 10 µM, respectively. In the data set with U-87 MG, the CC50 is greater than 10 µM. Further, the EC68 in the data set on Zika virus worked out at 10 µM.

For the compound `O=C(NCC1CCNCC1)c1c[nH]c2cc(-c3ccoc3)c(-c3ccoc3)cc12`, the IC50 at Genome polyprotein [1] amounted to 3.7 µM; at Nonstructural protein 3 it was 0.37 µM; on Genome polyprotein [2], 3.1 µM. The half-maximal cytotoxic concentration (CC50) in the data set with U-87 MG was greater than 10 µM. Moreover, the EC68 with Zika virus is 3 µM.

With `O=C(NCC1CCNCC1)c1cc2ccc(-c3ccc(OC(F)(F)F)cc3)cc2[nH]1`, the IC50 against Genome polyprotein [1] is 16 µM; against Genome polyprotein [2] it was 10.7 µM. For the same compound, the CC50 with U-87 MG was greater than 10 µM. Also, the EC68 with Zika virus is greater than 10 µM.

In the case of `O=C(NCC1CCNCC1)c1cc2ccc(-c3cn[nH]c3)cc2[nH]1`, the figures for the 50% inhibitory concentration (IC50) against Genome polyprotein [1], on Nonstructural protein 3 and against Genome polyprotein [2] were 3.5 µM, 0.99 µM and 10.3 µM, respectively. Besides, in the data set with U-87 MG, the CC50 was greater than 10 µM. The EC68 in the data set on Zika virus was greater than 10 µM.

As for `O=C(NCC1CCNCC1)c1c[nH]c2cc(-c3ccc(CN4CCCCC4)cc3)ccc12`, the concentration for half-maximal inhibition (IC50) against Genome polyprotein [1] is 32 µM; at Nonstructural protein 3 it was 3.1 µM; against Genome polyprotein [2], 49.7 µM. Also, the CC50 in the data set on U-87 MG was greater than 10 µM. The EC68 with Zika virus was determined as 10 µM.

The values above are taken from ChEMBL document CHEMBL4842369, “Synthesis, structure-activity relationship and antiviral activity of indole-containing inhibitors of Flavivirus NS2B-NS3 protease” (Eur J Med Chem, 2021).
